Activity calls are given as the source filed them. No cut-off for these calls is given here.
Experiments:
[1] = molecular target: T1, Amine oxidase [flavin-containing] B (Rattus norvegicus, UniProt P19643); assay: Inhibition of rat brain monoamine oxidase B at 10 uM
T1 sequence (P19643 whole entry): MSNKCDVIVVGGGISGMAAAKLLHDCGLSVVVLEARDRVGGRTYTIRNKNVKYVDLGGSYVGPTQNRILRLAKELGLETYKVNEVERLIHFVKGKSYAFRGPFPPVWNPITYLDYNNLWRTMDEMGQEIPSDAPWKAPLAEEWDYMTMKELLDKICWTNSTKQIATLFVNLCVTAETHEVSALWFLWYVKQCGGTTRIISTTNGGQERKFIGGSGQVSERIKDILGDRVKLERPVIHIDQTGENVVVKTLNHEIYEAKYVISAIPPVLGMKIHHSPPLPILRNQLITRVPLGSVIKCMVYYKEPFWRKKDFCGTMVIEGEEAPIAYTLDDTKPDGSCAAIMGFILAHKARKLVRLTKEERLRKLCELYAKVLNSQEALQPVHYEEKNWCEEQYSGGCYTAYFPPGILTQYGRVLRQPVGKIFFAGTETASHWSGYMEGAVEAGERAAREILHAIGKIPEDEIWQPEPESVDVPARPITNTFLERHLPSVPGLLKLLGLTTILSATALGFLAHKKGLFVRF
Outline: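 Fresh rat brain homogenized in 9-fold volume of ice-cold PBS and incubated separately with each compound at 10^-5 M. MAO-B activity was determined by quantifying the oxidation product of benzylamine substrate. Pargyline was the positive control. The value is reported as an inhibition rate.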

[2] = molecular target: T2, Acetylcholinesterase (Rattus norvegicus) (UniProt P37136); assay: Inhibition of rat brain AChE at 10 uM by Ellman method
T2 sequence (whole entry): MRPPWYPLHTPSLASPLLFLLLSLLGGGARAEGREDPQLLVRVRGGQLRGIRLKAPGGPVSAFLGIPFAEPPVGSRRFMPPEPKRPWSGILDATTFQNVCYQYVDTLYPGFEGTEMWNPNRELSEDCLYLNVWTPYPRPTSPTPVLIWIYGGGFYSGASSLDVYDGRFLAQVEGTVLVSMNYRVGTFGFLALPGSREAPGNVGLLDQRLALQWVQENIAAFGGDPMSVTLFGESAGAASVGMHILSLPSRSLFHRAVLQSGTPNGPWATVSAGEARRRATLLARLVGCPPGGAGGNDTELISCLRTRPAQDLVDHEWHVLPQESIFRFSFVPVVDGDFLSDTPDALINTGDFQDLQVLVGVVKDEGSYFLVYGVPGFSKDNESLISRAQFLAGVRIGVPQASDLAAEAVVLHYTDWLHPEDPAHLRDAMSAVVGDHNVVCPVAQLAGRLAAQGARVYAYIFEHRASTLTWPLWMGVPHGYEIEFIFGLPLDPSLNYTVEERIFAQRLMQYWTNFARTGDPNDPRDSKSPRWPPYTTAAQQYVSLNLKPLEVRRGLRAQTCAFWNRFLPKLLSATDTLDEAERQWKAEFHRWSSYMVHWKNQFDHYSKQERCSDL
Outline: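 Source: fresh rat brain homogenised in 9 volumes of ice-cold PBS, incubated with each test compound separately. Activity measured spectrophotometrically at 25 °C by the Ellman method; test compounds at 10^-5 M; donepezil as positive control; read as percent inhibition.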

CC(C)C[C@](O[C@@H]1O[C@H](CO)[C@@H](O)[C@H](O)[C@H]1O)(C(=O)OCc1ccc(O[C@@H]2O[C@H](CO)[C@@H](O)[C@H](O)[C@H]2O)cc1)C(O)C(=O)OCc1ccc(O[C@@H]2O[C@H](CO)[C@@H](O[C@H]3O[C@H](CO)[C@@H](O)[C@H](O)[C@H]3O)[C@H](O)[C@H]2O)cc1 (stereo partly drawn)
Activity [1]: Not Active | Activity [2]: inactive

CC(C)C[C@](O)(C(=O)OCc1ccc(O[C@@H]2O[C@H](CO)[C@@H](O)[C@H](O)[C@H]2O)cc1)[C@H](O)C(=O)OCc1ccc(O[C@@H]2O[C@H](CO[C@@H]3O[C@H](CO)[C@@H](O)[C@H](O)[C@H]3O)[C@@H](O)[C@H](O)[C@H]2O)cc1
Activity [1]: Not Active | Activity [2]: inactive

CCOCc1ccc(O[C@@H]2O[C@H](CO)[C@@H](O)[C@H](O[C@@H]3O[C@H](CO)[C@@H](O)[C@H](O)[C@H]3O)[C@H]2O)cc1
Activity [1]: Not Active | Activity [2]: inactive

CC(C)C[C@](CC(=O)OCc1ccc(O[C@@H]2O[C@H](CO)[C@@H](O)[C@H](O)[C@H]2O)cc1)(O[C@@H]1O[C@H](CO)[C@@H](O)[C@H](O)[C@H]1O)C(=O)O
Activity [1]: Not Active | Activity [2]: inactive

CC(C)C[C@](O[C@@H]1O[C@H](CO)[C@@H](O)[C@H](O)[C@H]1O)(C(=O)OCc1ccc(O[C@@H]2O[C@H](CO)[C@@H](O)[C@H](O)[C@H]2O)cc1)[C@H](O)C(=O)OCc1ccc(O[C@@H]2O[C@H](CO)[C@@H](O)[C@H](O[C@@H]3O[C@H](CO)[C@@H](O)[C@H](O)[C@H]3O)[C@H]2O)cc1
Activity [1]: Not Active | Activity [2]: inactive

OCc1ccc(O[C@@H]2O[C@H](CO)[C@@H](O[C@@H]3O[C@H](CO)[C@@H](O)[C@H](O)[C@H]3O)[C@H](O)[C@H]2O)cc1
Activity [1]: Not Active | Activity [2]: inactive

OCc1ccc(O[C@@H]2O[C@H](CO)[C@@H](O[C@H]3O[C@H](CO)[C@@H](O)[C@H](O)[C@H]3O)[C@H](O)[C@H]2O)cc1
Activity [1]: Not Active | Activity [2]: inactive

COC(=O)[C@@H](O)[C@](O)(CC(C)C)C(=O)OCc1ccc(O[C@@H]2O[C@H](CO)[C@@H](O)[C@H](O)[C@H]2O)cc1
Activity [1]: Not Active | Activity [2]: inactive

OCc1ccc(O[C@@H]2O[C@H](CO)[C@@H](O)[C@H](O[C@@H]3O[C@H](CO)[C@@H](O)[C@H](O)[C@H]3O)[C@H]2O)cc1
Activity [1]: Not Active | Activity [2]: inactive

Reference: ChEMBL document CHEMBL1149894, “Glycosidic constituents of the tubers of Gymnadenia conopsea” (J Nat Prod, 2008)
